Compounds with a hit are over-represented: about 2.2% of the library has one in this group of screens.
Biofilm kill mix – mixtures killing C. albicans biofilm | C. albicans biofilm persisters + clotrimazole, fluorescence viability; primary screen in compound mixtures of four per well | inhibition, % at 7.6 µM | 0.02% of 120,000 active;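 active = inhibition above 30.3% in the primary screen of four-compound pools, then above 30% when the compound was retested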;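 also: compounds exposed to preformed 24 h biofilms for 48 h; 0% = untreated biofilm control and 100% = clotrimazole plus chlorhexidine kill blank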
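Incubation: 24 h biofilm formation, then 48 h compound exposure, 37 °C | Material: C. albicans biofilms | Buffer or medium: RPMI/MOPS medium, pH 7.0 | Measured by: 2-h Alamar Blue fluorescence, 535/590 nm excitation/emission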
p97 inhibitor – blocks human p97 ATPase activity | P55072 | recombinant p97 ATPase, Kinase-Glo ATP luminescence, 3 h | inhibition, % at 8 µM | 0.42% of 220,000 active | AID 1481; in the data active = inhibition above about 15%;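 also: 0% = DMSO vehicle and 100% = wells lacking enzyme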
eIF4E-4G inh – inhibitors of eIF4E and eIF4G interaction in translation initiation. P63073+Q04637. TR-FRET eIF4E-eIF4GI(517-606) binding, 2 h. inhibition, % at 21.7 µM. 0.37% of 220,000 active;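 active = inhibition above about 30%, limit read from the data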;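 also: 0% = full FRET control wells and 100% = background wells lacking eIF4GI fragment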
Hck Nef HTS – human Hck-Nef kinase inhibition; P08631; 0.68% of 220,000 active; inhibition, % at 20 µM; Recombinant Hck-YEEI plus Nef, Z-Lyte FRET kinase assay; AID 463187;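 active = Hck-Nef kinase inhibition above about 50%, limit read from the data; inactive = inhibition below that limit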;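 also: 0% = DMSO with Hck plus Nef and 100% = Hck alone without Nef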
14-3-3 Bad PPI – disrupts binding of bovine 14-3-3 zeta to phospho-Bad peptide; P63103; TR-FRET 14-3-3zeta/Dy647-pBad peptide displacement, 1 h; inhibition, % at 21.7 µM; 0.71% of 220,000 active; AID 781;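 active = inhibition above about 70%, limit read from the data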;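 also: 0% = full 14-3-3 plus peptide FRET controls and 100% = background without 14-3-3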
Target sequence (P63103 whole entry, looked up): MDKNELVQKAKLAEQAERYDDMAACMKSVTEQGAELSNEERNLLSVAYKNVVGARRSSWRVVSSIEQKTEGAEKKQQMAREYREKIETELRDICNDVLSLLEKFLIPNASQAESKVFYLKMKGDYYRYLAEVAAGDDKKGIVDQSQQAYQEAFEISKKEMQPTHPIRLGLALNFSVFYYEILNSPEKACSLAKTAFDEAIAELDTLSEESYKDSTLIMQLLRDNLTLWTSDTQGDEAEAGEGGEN
PERK inh – human PERK inhibition, primary cell-based screen; Q9NZJ5; AID 1416; inhibition, % at 5.6 µM; CHO PERK-DD fusion, SEAP luminescence translation reporter; 0.17% of 220,000 active;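 active = inhibition above the mean inhibition of all tested compounds plus 3 SD, set separately per screening campaign, cut at about 2.9% in these data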;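 also: PERK kinase domain activated by AP20187 dimerizer at 100 nM; 0% = DMSO with dimerizer and 100% = rapamycin at 8.4 µM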
* hit, by the source's call; / = not tested or not shown; [ ] = remark or other dose.

SMILES	Biofilm kill mix	p97 inhibitor	eIF4E-4G inh	Hck Nef HTS	14-3-3 Bad PPI	PERK inh
Cc1ccc(OCC(=O)c2c(O)c3ccccc3oc2=O)cc1C	/	3	1	0	74*	1
Cc1ccc(-c2cc(C(F)(F)F)n3ncc(C(=O)NCc4ccco4)c3n2)cc1	/	-1	-5	23	14	1
CCN(CC)C(=O)CSc1nc2c(c(-c3cccnc3)c1C#N)CCCC2	16	-3	-8	4	13	1
C=CCN=C(C)C1=C(O)CCC1=O	/	7	0	0	6	2.9*
CCCCCCCCCC(=O)N/N=C/c1ccc(C)s1	/	-2	52*[fluorescence artefact?]	-1	-2	1
CCOC(=O)c1ccccc1NC(=O)c1c(F)c(F)c(F)c(F)c1F	/	1	2	-1	81*	0
COCCNC(=O)c1c(N)n(-c2cccc(C)c2)c2nc3ccccc3nc12	/	1	0	60*	-5	-1
CCN(CC)c1ccc(/C=c2\sc3nc4ccccc4n3c2=O)c(O)c1	23	10	-9	68*	-23	-1
CC(=O)c1sc(Nc2nc3cc4c(cc3s2)OCO4)nc1C	19	-1	19	-26	88*	1
Nc1cc(Cl)ccc1Oc1ccc(Cl)cc1	/	-5	7	0	80*	0
O=C(O)CSc1cc(C(=O)c2cc(F)ccc2O)cn2c(=O)c3c(-c4ccccc4)csc3nc12	33	0	22	52*	17	0
COc1cc(O)cc2cc3c(c(O)c12)C(=O)CC(C)(O)O3 (stereo not drawn)	24	/	71*	24	8	/
COc1ccc(-c2n(Cc3ccccc3)c3ccccc3[n+]2Cc2ccccc2)cc1	15	0	4	-8	-13	0
O=C1NCCCC2c3c(cc(Br)c(O)c3Br)OC12N1CCOCC1 (stereo not drawn)	/	0	2	0	1	1
CCOCCCNC(=S)N1CCN(Cc2ccc3c(c2)OCO3)CC1	19	6	0	18	95*	1
CC(=O)c1ccc2c(c1)C1C=CCC1C(c1ccncc1)N2 (stereo not drawn)	/	6	-9	-1	-6	0
Cc1ccc(S(=O)(=O)N/N=C\c2ccc3c(c2)OCO3)cc1	/	16*	14	-3	-15	0
COc1ccc2cc3c(N)nn(C(=O)c4cccc(F)c4)c3nc2c1	5	6	75*	8	11	0
CO[C@H]1C[C@@H]2CC[C@@H](C)[C@@](O)(O2)C(=O)C(=O)N2CCCC[C@H]2C(=O)O[C@H]([C@H](C)C[C@@H]2CC[C@@H](O)[C@H](OC)C2)CC(=O)[C@H](C)C=C(C)[C@@H](O)[C@@H](OC)C(=O)[C@H](C)C[C@H](C)C=CC=CC=C1C	17	/	-22	-23	6	/
CSc1nc(N)n2nc(-c3ccccc3)cc2n1	18	-7	1	10	-4	1
C=C(C)C(=O)Nc1cccc(C2=NOC3(C2)C[C@H](C(N)=O)N(C(=O)/C=C/C)C3)c1 (stereo partly drawn)	7	/	3	24	26	/
Cc1ccc(/C=C/C(O)=C2/C(=O)N(C)C3(C)CC2c2ccccc2O3)cc1 (stereo not drawn)	/	0	97*	5	-11	0
O=C(NNC(=O)c1ccccc1)C(=O)N1CCCCC1	/	5	1	1	0	3.1*
O=C(CSc1ncnc2[nH]ncc12)Nc1nc(-c2ccc(F)c(F)c2)cs1	18	-1	1	18	74*	1
CSc1[nH]c(=O)c(C(=O)O)cc1C#N	/	2	6	0	71*	2
SMILES	Biofilm kill mix	p97 inhibitor	eIF4E-4G inh	Hck Nef HTS	14-3-3 Bad PPI	PERK inh
O=C(Nc1cccc(S(=O)(=O)N2CCCCCC2)c1)c1ccc2c(c1)OCO2	14	-1	-3	6	78*	-1
Cn1ccnc1C(=O)c1cccc([N+](=O)[O-])c1	8	4	8	3	91*	1
Nc1nnc(SCc2ccccc2Cl)s1	/	-1	77*	-7	-7	1
CCc1ccc(CN2CCCC(CCC(=O)N3CCN(c4ccccn4)CC3)C2)o1 (stereo not drawn)	15	4	-2	9	0	-1
CCN(CC)c1ccc(NC(=O)CCCOc2cccc(C)c2)cc1	5	-1	34*	22	7	1
COc1cc(/C=C2\SC(=S)N(C(C(=O)O)c3ccccc3)C2=O)ccc1O (stereo not drawn)	16	2	0	10	7	0
CCN(CC)c1ccc(C(=O)OCc2cc(=O)oc3cc(O)ccc23)cc1	/	-1	0	18	-21	0
COc1ccc(Nc2nnc(C)c(=O)[nH]2)c(OC)c1	13	0	5	25	1	4.2*
CNS(=O)(=O)c1ccc(OC)c(-c2nnc3c4ccccc4c(C)nn23)c1	/	-1	-5	0	92*	0
N/C(=N\O)c1ccc(Cl)cc1Cl	15	6	3	17	5	1
O=C(O)CC(NNC(=O)c1ccccc1)C(=O)Nc1cccc([N+](=O)[O-])c1 (stereo not drawn)	14	5	-4	35	4	2
CCCCCC(=O)NC(NC(=S)NC1CCS(=O)(=O)C1)C(Cl)(Cl)Cl (stereo not drawn)	11	-2	40*	-4	-13	1
COc1ccc(Cl)cc1NC(=O)C(C)N1CCN(C/C=C/c2ccccc2)CC1 (stereo not drawn)	/	-4	-5	-3	76*	-1
CCCCSc1nnc(CCNC(=O)OC(C)(C)C)o1	17	-3	-1	13	-1	-1
Cc1ccc(CN2CCNC(=O)C2CC(=O)N2CCN(c3ncccn3)CC2)o1 (stereo not drawn)	13	3	1	21	-15	0
c1ccc2c(c1)[nH]c1nc(SCCN3CCOCC3)nnc12	/	3	-4	1	-13	-1
Cc1nn(C)cc1/C=N/NC(=O)Cn1cncn1	33	-9	1	1	-1	0
CN(Cc1c(O)ccc2c1oc(=O)c1ccccc12)C1CCCCC1	/	2	14	-5	87*	-1
Cc1cnc(C(=O)OCC(=O)NC(C)CCc2ccccc2)cn1 (stereo not drawn)	22	9	1	13	-1	1
CC1(C)CC(c2nc(-c3ccc(Cl)cc3)cs2)CCS1 (stereo not drawn)	/	18*	2	0	-6	1
Cc1cc(C)cc(OCC(=O)Nc2ccc(N3CCCC3)cc2)c1	/	7	9	11	100*[fluorescence artefact?]	0
Fc1ccc(-n2c(CN3CCCCC3)n[nH]c2=S)cc1	14	-1	1	22	-9	0
O=C(O)CCSc1nnc(COc2cccc3cccnc23)n1-c1ccccc1	11	3	0	-7	-4	2
CCCC(C)c1nnc(NC(=O)C(=O)OCC)s1 (stereo not drawn)	8	2	2	11	-2	3.0*
COC(=O)c1sc(-c2ccc(Cl)cc2)cc1NC(=O)c1ccccc1C(=O)O	14	1	3	23	6	1
N#C/C(=C\c1ccc(OC(=O)c2ccc(Br)s2)cc1)c1nc2ccccc2[nH]1	11	4	34*	35	61	1

Assay outcomes from PubChem.
